This is an account of results in ChEMBL document CHEMBL6134900 (J Med Chem, 2025).

Activity calls are given as the source filed them. The rule behind the calls is not given here.

The nature of series [1]: In vivo PROTAC activity at CRBN I391V mutant/SMARCA2 in mouse assessed as SMARCA2 degradation in spleen at 80 mg/kg, po administered once daily for 3 days and measured at 24 hrs post last dose by Western blotting analysis relative to control. The class given is functional. To be noted: time 3 day. The method in brief:
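CrbnI391V mice given 10, 20, 40 or 80 mg/kg or vehicle orally once daily for 3 days. Euthanised 24 h after the last dose. Spleen SMARCA2 measured by Western blot with actin as loading control, relative to vehicle. Plasma drug level measured at the same time.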
In general terms: Immunoblotting shows a protein as a band on a membrane.

Series [2] deals with T1, Protein cereblon/SWI/SNF-related matrix-associated actin-dependent regulator of chromatin subfamily A member 2 (Homo sapiens, UniProt P51531+Q96SW2). Put plainly: PROTAC activity at CRBN/SMARCA2 in human H322 cells harboring SMARCA4 mutant assessed as induction of SMARCA2 degradation at 1 uM in presence of MLN4924 by immunoblot analysis. The class given is cell-based.
Series [3] in a line: Toxicity in immunocompromised mouse xenografted with human NCI-H1568 cells assessed as drug tolerance at 80 mg/kg, administered once daily for 21 days. The class given is organism-based. The conditions noted are these: in vivo, 504 h, time 21 day. (In general: Xenograft models place foreign cells or tissue in a host animal.)
Series [4] has as its target T1, Protein cereblon/SWI/SNF-related matrix-associated actin-dependent regulator of chromatin subfamily A member 2. Put plainly: PROTAC activity at CRBN/SMARCA2 in human H322 cells harboring SMARCA4 mutant assessed as induction of SMARCA2 degradation at 1 uM in presence of pomalidomide by immunoblot analysis. The class given is cell-based.
A short description of series [5]: In vivo PROTAC activity at CRBN/SMARCA2 in female athymic nude mouse xenografted with human NCI-H1568 cells harboring SMARCA4 mutant assessed as SMARCA2 degradation at 40 mg/kg, po administered once daily via gavage for 13 days by Western blotting analysis relative to control. The class given is functional. The conditions noted are these: time 13 day. The method in brief:
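H1568 cells (2 × 10^6, PBS/Matrigel 1:1) implanted subcutaneously in the flank of female nude mice aged 6–8 weeks. Randomised at about 60 mm3 tumour volume. 40 mg/kg or vehicle given by oral gavage once daily for 13 days in 0.5% methylcellulose/Tween-80, sonicated. Tumours collected 24 h after dosing. SMARCA2 measured by Western blot against β-actin, relative to vehicle.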

A short description of series [6]: Drug metabolism in mouse liver microsomes assessed as Mono-oxygenation and hydrogenation mediated M1 metabolite formation at 10 uM incubated for 60 mins by LC-UV-HRMS analysis. The class given is ADME, Microsome. To be noted: 1 h. The essentials: (§1)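 Compound at 10 μM incubated with mouse liver microsomes at 37 °C for 60 min. Metabolites detected by LC-UV-HRMS, structures proposed from MS and MS2 data, and each metabolite given as a percentage.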
Background: Liver microsomes are vesicles of endoplasmic reticulum, rich in cytochrome P450 enzymes.

The test system of series [7] is NCI-H2030. In words: Synergistic antitumor activity against human NCI-H2030 cells harboring KRAS G12C mutant/SMARCA4 mutant assessed as cell growth inhibition at 1 uM incubated for 7 days in presence of sotorasib by Incucyte S3 analysis. The class given is functional, cell-based. To be noted: time 7.0 day. The essentials: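 H2030 cells plated at 500 per well and grown overnight at 37 °C. Treated with 3-fold dilutions of sotorasib, test agent, or both. Confluency imaged every 4 h for 7 days on IncuCyte S3. Synergy scored as Bliss/Lowe consensus, >10 taken as synergy.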

Series [8] relates to NCI-H2030. In words: Inhibition of ERK phosphorylation in human NCI-H2030 cells harboring KRAS G12C mutant/SMARCA4 mutant assessed as reduction in p-ERK level at 1.25 uM incubated for 72 hrs in presence of sotorasib by Western blotting analysis. It is filed as cell-based.
Series [9] can be described thus: Toxicity in female athymic nude mouse xenografted with human NCI-H1568 cells harboring SMARCA4 mutant assessed as change in body weight at 40 mg/kg, po administered once daily via gavage for 13 days relative to control. The class given is organism-based. To be noted: in vivo, 312 h, time 13 day. The essentials:
(§2)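 Cells (H1568 2 × 10^6, H2023 10 × 10^6, HCC515 5 × 10^6) in PBS:Matrigel 1:1, 200 μL, injected subcutaneously into flanks of 6–8-week-old females. Randomized at mean tumor volume 60 mm3 (H1568) or <200 mm3 (others). Dosed in 0.5% methylcellulose + 0.2–1% Tween-80, sonicated on ice. Caliper tumor volume and body weight tracked, mean ± SEM.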

Series [10] concerns the target T1, Protein cereblon/SWI/SNF-related matrix-associated actin-dependent regulator of chromatin subfamily A member 2. Put plainly: PROTAC activity at CRBN/SMARCA2 in CRBN knockout human H322 cells harboring SMARCA4 mutant assessed as induction of SMARCA2 degradation at 1 uM by immunoblot analysis. The class given is cell-based.
Series [11] is described as follows: Drug concentration in C57BL/6 mouse plasma at 80 mg/kg, po administered once daily for 3 days and measured at 24 hrs post last dose. The class given is ADME, organism-based. To be noted: time 3 day. The method in brief:
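Oral dosing once daily for 3 days: 5–80 mg/kg in C57BL/6 mice, 10–80 mg/kg in CrbnI391V mice. Euthanized 24 h after last dose. Plasma drug level measured. Spleen SMARCA2 by Western blot against actin loading control, relative to vehicle.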

Series [12] is described as follows: Drug metabolism in mouse liver microsomes assessed as N-dealkylation mediated 2-(6-amino-5-(4-(3-fluoro-4-(piperazin-1-yl)benzyl)piperazin-1-yl)pyridazin-3-yl)phenol metabolite formation at 10 uM incubated for 60 mins by LC-UV-HRMS analysis. The class given is ADME, Microsome. To be noted: 1 h. The method in brief: as §1
Series [13] can be described thus: Drug metabolism in mouse liver microsomes assessed as mono-oxygenation and N-dealkylation mediated M2 metabolite formation at 10 uM incubated for 60 mins by LC-UV-HRMS analysis. The class given is ADME, Microsome. The conditions noted are these: 1 h. The method in brief:
as §1

In series [14] the test system is NCI-H2030. Put plainly: Antitumor activity against human NCI-H2030 cells harboring SMARCA4 mutant xenografted in female athymic nude mouse assessed as tumor growth inhibition at 5 mg/kg, po administered once daily via gavage for 17 days relative to control. It is filed as functional. The conditions noted are these: NCI-H2030, 408 h, time 17 day, read-out: TGI. The essentials:
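10 × 10^6 H2030 cells in PBS:Matrigel 1:1, 200 μL, injected subcutaneously into flanks of 6–8-week-old females. Randomized at mean tumor volume <200 mm3. Oral gavage once daily in 10% DMSO, 40% PEG300, 1% Tween-80, 49% saline. Caliper tumor volume and body weight monitored, mean ± SEM.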

Series [15] can be described thus: Toxicity in female athymic nude mouse xenografted with human HCC515 cells harboring SMARCA4 mutant assessed as change in body weight at 5 mg/kg, po administered once daily via gavage for 19 days relative to control. The class given is organism-based. To be noted: in vivo, 456 h, time 19 day. The method in brief:
as §2

In series [16] the test system is NCI-H2030. Put plainly: Synergistic antitumor activity against human NCI-H2030 cells harboring KRAS G12C mutant/SMARCA4 mutant assessed as inhibition of colony formation incubated for 8 days in presence of sotorasib by clonogenic growth assay. It is filed as functional, cell-based. To be noted: time 8.0 day. The method in brief:
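H2030 clonogenic assay over 8 days with 2-fold dilutions of sotorasib, test agent, or both. Crystal violet staining, total colony area normalized. Synergy scored as Bliss/Lowe consensus, >10 taken as synergy.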

Series [17] in a line: Antitumor activity against human NCI-H2023 cells harboring SMARCA4 mutant xenografted in female athymic nude mouse assessed as tumor growth inhibition at 5 mg/kg, po administered once daily via gavage for 19 days relative to control. To be noted: NCI-H2023, 456 h, time 19 day, read-out: TGI. It is filed as functional. The method in brief:
as §2

Series [18] addresses T1, Protein cereblon/SWI/SNF-related matrix-associated actin-dependent regulator of chromatin subfamily A member 2. Put plainly: PROTAC activity at CRBN/SMARCA2 in human H322 cells harboring SMARCA4 mutant assessed as induction of SMARCA2 degradation at 0.1 uM in presence of MLN4924 by immunoblot analysis. The class given is cell-based.
For series [19] the target is unchanged. Put plainly: PROTAC activity at CRBN/SMARCA2 in CRBN knockout human H322 cells harboring SMARCA4 mutant assessed as induction of SMARCA2 degradation at 0.1 uM by immunoblot analysis. It is filed as cell-based.

Regarding `Nc1nnc(-c2ccccc2O)cc1N1CCN(Cc2ccc(N3CCC(CN4CCN(c5ccc6c(c5)C(=O)N(C5CCC(=O)NC5=O)C6=O)CC4)CC3)c(F)c2)CC1` (centres undefined), the Activity in series [1] is given as 81%; in series [3], “Non-toxic”; in [5] it was 50%; in [7], “Active; Robust Synergistic Growth Inhibition Observed”; in [9] it was under 10%. Further, the outcome in series [2], in [4] and in series [10] was inactive. Besides, the Drug metabolism result in series [6] is reported as “metabolite_detected”. Moreover, the inhibition entry in series [8] is “Active”. Also, the concentration at 72 h in series [11] came out at 1880 nM.

Consider `Nc1nnc(-c2ccccc2O)cc1N1CCN(Cc2ccc(N3CCN(CCOc4cccc5c4C(=O)N(C4CCC(=O)NC4=O)C5=O)CC3)c(F)c2)CC1` (centres undefined), for which the Drug metabolism result in [12] and in series [13] was “metabolite_detected” in each case. Besides, the inhibition in vivo at 5 mg/kg was 93.4% in [14] and 62.5% in series [17]. Moreover, the Activity in series [15] was under 20%. In addition, the result in [16] was Active. Further, the outcome in series [18] and in series [19] was inactive.
